Source: PubChem (several laboratories)
C2C12 statin – suppressors of statin myotoxicity in C2C12 myotubes, primary screen, cell-based, single point, plate reader | C2C12 myotubes + simvastatin, ATP luminescence, 48 h; scaled: DMSO 0, geranylgeraniol control 100 | rescue of ATP level, % at 7.49 µM | 330,000 compounds, 0.78% hits | AID 602340, 2012;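 active = mean ATP rescue above about 67%, or every replicate alone reaching that limit, limit read from the data, passing the limit was not always enough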;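 note: myotubes were challenged with 10 µM simvastatin during compound exposure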
APOBEC3G inh – APOBEC3G DNA deaminase inhibitors, primary screen, biochemical, fluorescence, single-stranded DNA substrate, uHTS. inhibition, % at 20 µM. recombinant A3G, ssDNA deamination FAM/TAMRA fluorescence. 330,000 compounds, 0.28% hits. DNA dC->dU-editing enzyme APOBEC-3G (Homo sapiens), Q9HC16. AID 493012, 2011;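 active = inhibition of at least 40% at 20 µM, with no more than 30% in the related APOBEC3A deaminase screen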;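 note: plate controls were DMSO wells with A3G for no effect and wells lacking A3G enzyme for full effect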
ASAP1 GAP inh – inhibitors of human ASAP1 ArfGAP activity, primary screen, biochemical, fluorescence polarization; ASAP1-stimulated ARF1 GTP hydrolysis, GDP FP detection; Arf-GAP with SH3 domain, ANK repeat and PH domain-containing protein 1 (Homo sapiens), …; inhibition, % at 16.5 µM; 360,000 compounds, 0.19% hits; in the data active = inhibition above about 25%;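 note: 0% = vehicle with enzyme and substrate and 100% = no enzyme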
Target sequence (Q9ULH1 325-724 limits assumed): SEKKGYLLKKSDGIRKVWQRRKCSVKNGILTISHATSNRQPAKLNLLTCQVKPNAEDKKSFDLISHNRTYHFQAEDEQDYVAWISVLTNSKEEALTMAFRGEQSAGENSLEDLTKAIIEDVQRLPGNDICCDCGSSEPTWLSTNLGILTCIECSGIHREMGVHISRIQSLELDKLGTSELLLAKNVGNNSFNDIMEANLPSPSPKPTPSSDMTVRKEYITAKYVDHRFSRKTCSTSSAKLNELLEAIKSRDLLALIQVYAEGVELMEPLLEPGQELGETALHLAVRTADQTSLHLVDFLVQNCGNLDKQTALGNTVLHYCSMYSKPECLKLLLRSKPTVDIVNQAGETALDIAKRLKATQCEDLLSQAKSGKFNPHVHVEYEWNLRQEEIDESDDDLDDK
APOBEC3A inh – APOBEC3A ssDNA deaminase inhibitors, primary screen, selectivity assay for APOBEC3G inhibitor project, biochemical, FAM/TAMRA oligo cleavage fluorescence; 330,000 compounds, 0.41% hits; inhibition, % at 20 µM; recombinant A3A, FAM/TAMRA ssDNA deamination fluorescence;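 active = at least 40% inhibition at 20 µM here, with at most 30% in a related deaminase screen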;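 note: plate controls were A3A with DMSO for no effect and wells lacking A3A enzyme for full effect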
Target sequence (P31941 whole entry, looked up): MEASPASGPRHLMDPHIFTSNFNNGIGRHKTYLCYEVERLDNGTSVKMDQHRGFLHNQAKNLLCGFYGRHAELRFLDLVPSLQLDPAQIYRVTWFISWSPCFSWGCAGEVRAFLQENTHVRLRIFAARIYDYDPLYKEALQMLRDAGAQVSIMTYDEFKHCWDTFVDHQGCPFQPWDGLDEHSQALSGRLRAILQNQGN
ARFGAP1 inh – inhibitors of rat ARFGAP1 GAP activity, primary screen, biochemical, fluorescence polarization, GDP tracer. ADP-ribosylation factor GTPase-activating protein 1 (Rattus norvegicus), Q62848. Arfgap1-stimulated ARF1 GTP hydrolysis, GDP FP detection. inhibition, % at 16.5 µM. 360,000 compounds, 0.26% hits. AID 651572, 2012;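 active = inhibition above a per-plate limit, mean inhibition of low control wells plus 3 SD, cut at about 25% in these data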;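 note: 0% = DMSO wells with enzyme and 100% = wells lacking Arfgap1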
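Repeats: one replicate per compound; assay system: rat Arfgap1 catalytic domain, aa 1-136; times: enzyme reaction 120 min at 25 °C after 20 min preincubation; detection: FP of antibody-bound GDP Alexa 633 tracer, ex 620/em 688 nm; benchmarks: high control wells lacking Arfgap1, low control full reaction with DMSO; reagent: human ARF1(Δ1-17)-GTP substrate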
Mot1-301 SUMO – yeast Mot1-301 growth rescue at high temperature, primary screen, SUMOylation pathway inhibitor project, S. cerevisiae, ATP luminescence, 38.5C | S. cerevisiae Mot1-301 growth rescue; percent above DMSO median, 100 means doubled | growth rescue, % at 18.8 µM | 320,000 compounds, 1% hits | AID 2716, 2010;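 active = every valid replicate shows activation above 250% relative to neutral control wells; inactive = the rest, any valid replicate at or below 250%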;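 note: OY570 slx delta 5 strain wells were the positive control but not used for scaling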
* = called active by the depositor; / = no result shown; + = active, no number. Most compounds without a hit are left out; they make up all but 2.1% or so of the library.

SMILES	C2C12 statin	APOBEC3G inh	ASAP1 GAP inh	APOBEC3A inh	ARFGAP1 inh	Mot1-301 SUMO
OC(COc1ccccc1)CN1CCN(Cc2ccc3c(c2)OCO3)CC1 (stereo not given)	/	-3	-14	-3	-7	149
C[C@H](CO)N1C[C@H](C)[C@H](CN(C)S(=O)(=O)c2cccs2)Oc2ccc(NC(=O)Cc3cn(C)c4ccccc34)cc2CC1=O	-28	/	/	/	/	/
COc1cccc(NC(=O)CN(C)C(=O)CCCNC(=O)c2ccc(Cl)cc2)c1	0	-3	-2	3	-4	-3
C[C@@H]1CN([C@@H](C)CO)C(=O)Cc2cc(NC(=O)Nc3cccc4ccccc34)ccc2O[C@@H]1CN(C)Cc1ccc(C(F)(F)F)cc1	98*	-6	19	0	16	26
C[C@@H]1CN([C@@H](C)CO)C(=O)c2cc(NC(=O)Cn3cnnn3)ccc2O[C@@H]1CN(C)Cc1ccc(Oc2ccccc2)cc1	20	/	/	/	/	/
COC(=O)C1=C(C)N(C)C(=NCc2cc(OC)c(OC)c(OC)c2)NC1c1ccc(Cl)cc1 (stereo not given)	/	/	4	/	6	/
C[C@@H]1CN([C@H](C)CO)C(=O)Cc2cc(NS(=O)(=O)c3ccc(Cl)cc3)ccc2O[C@H]1CN(C)Cc1ccc(C(F)(F)F)cc1	33	-3	/	-3	/	1
C[C@@H]1CN([C@H](C)CO)C(=O)c2cc(C#CCN(C)C)cnc2O[C@@H]1CN(C)C(=O)c1ccc(F)cc1	2	/	/	/	/	/
Cc1ccc(CC(=O)c2ccc(Cl)cc2)cc1	133*	-9	-11	1	7	45
COc1cc2c(cc1OC)C(c1cccc(OC)c1OC)CC(=O)N2 (stereo not given)	-5	-9	-2	1	4	4
Cc1ccc(S(=O)(=O)CCC(=O)Nc2cccc([N+](=O)[O-])c2)cc1	/	1	9	3	7	6
S=C(Nc1ccccc1Cl)N1CCCCCC1	/	-6	0	-3	-9	5
Cc1ccc2nc(-c3cccc(NC(=O)c4ccc5c(c4)OCCO5)c3)oc2c1	110*	-8	1	-2	8	-5
Cc1ccc2nc(-c3ccccc3Cl)cc(C(=O)Nc3cc(C)on3)c2c1	109*	-8	3	-3	7	3
O=C(Nc1ccc(Cn2cccn2)cc1)c1ccc(COc2ccc(Br)cc2)cc1	10	-3	-2	-1	2	0
ONC(=Nc1ccccc1)C(=Nc1ccccc1)NO	86*	-4	5	3	1	-9
O=C1Nc2ccccc2C1=Nc1cccc([N+](=O)[O-])c1	/	2	-8	7	1	-2
C[C@H](CO)N1C[C@H](C)[C@H](CN(C)S(=O)(=O)c2ccccc2)Oc2ncc(-c3cccc(F)c3)cc2C1=O	6	/	/	/	/	/
O=C(OCc1nc2ccccc2s1)c1cnccn1	132*	-6	6	1	10	-15
O=C(COC(=O)C1CCC1)Nc1cc(S(=O)(=O)N2CCCCC2)ccc1Cl	3	-1	-14	1	6	20
O=C(Nc1ccccc1C(F)(F)F)N1CCC(N2CCCCC2)CC1	2	0	1	27	-9	296*
NC(=O)c1ccccc1NC(=O)c1ccc2ccccc2c1	-7	-7	-2	-4	-4	-8
CCOC(=O)N1CCC(NC(=O)c2cc(C)c3c(C)nn(-c4ccccc4)c3n2)CC1	118*	0	-8	4	0	-19
CC(C)NC(=O)Nc1ccc2c(c1)C(=O)N([C@H](C)CO)C[C@@H](C)[C@@H](CN(C)Cc1ccc(-c3ccccc3)cc1)O2	-25	/	/	/	/	/
CCN(C(=S)NCc1ccccc1)c1ccccc1	/	-10	-12	2	-4	-2
SMILES	C2C12 statin	APOBEC3G inh	ASAP1 GAP inh	APOBEC3A inh	ARFGAP1 inh	Mot1-301 SUMO
Oc1ccc(-c2n[nH]c(=S)n2Cc2ccco2)cc1	9	49*	-7	-1	-2	-5
c1ccc2oc(CCc3nc4ccccc4o3)nc2c1	6	0	-6	-2	15	4
COc1ccc(NC(=O)N(C)C[C@H]2Oc3c(NC(=O)NC(C)C)cccc3C(=O)N([C@H](C)CO)C[C@@H]2C)cc1	96*	-7	17	-4	1	4
COc1cccc(C(=O)Nc2ccc(N(C)C)cc2)c1OC	90*	-8	-2	-3	5	14
Cc1cc(-n2c(C)cc(C(=O)COC(=O)CN=C3NS(=O)(=O)c4ccccc43)c2C)no1	/	-3	6	-3	-17	134
C[C@H]1CN([C@@H](C)CO)C(=O)Cc2cc(N(C)C)ccc2O[C@H]1CN(C)Cc1ccc(C(F)(F)F)cc1	-88	/	/	/	/	/
O=C1CCCC2=C1C(c1ccc(O)c(Br)c1)C1=C(CCCC1=O)N2c1ccccc1	/	-2	10	5	-1	+
C[C@H]1CN([C@@H](C)CO)C(=O)c2cc(NC(=O)Cc3cn(C)c4ccccc34)ccc2O[C@@H]1CN(C)Cc1ccc(C(F)(F)F)cc1	83*	/	/	/	/	/
Cc1nc2ccccn2c1-c1nnco1	72*	0	-8	-7	3	15
CCCC1(CCC)NC(=O)N(CC(=O)N2CCN(C(=O)c3ccco3)CC2)C1=O	98*	2	-5	-1	-8	-15
CCOC(=O)C1(Cc2ccccc2C)CCCN(C(=O)CCc2cccnc2)C1 (stereo not given)	/	-11	-8	-5	-1	782*
CCCCS(=O)(=O)C(=C1Nc2ccccc2N1)S(=O)(=O)CCCC	7	-1	-12	-1	-14	-2
O=C(Nc1ccc2c(c1)OCCO2)c1cc(F)c(F)cc1Cl	-3	-3	13	2	-2	-18
CCOC(=O)C(C)(C)N(Cc1cccc(C)c1)S(=O)(=O)c1ccc(Cl)c([N+](=O)[O-])c1	/	2	-7	0	11	9
COC(=O)C1CCN(S(=O)(=O)Cc2ccccc2Cl)CC1	-3	-3	7	-6	14	17
O=C(Nc1ccc2nc(-c3cccnc3)[nH]c2c1)C12CC3CC(CC(C3)C1)C2	75*	1	8	3	3	1
COc1ccccc1Cn1c(/C=C/c2ccccc2)nc2ccccc21	/	-3	-5	3	3	408*
